Results taken from article PMC4116148 (Biochemistry, 2014).
fluorescein = fluorescein: fluorescein label on the Lys side chain

Biological target: T1, EHD1-EH (Homo sapiens, UniProt Q9H4M9)
T1 sequence (Q9H4M9 444-532 limits assumed): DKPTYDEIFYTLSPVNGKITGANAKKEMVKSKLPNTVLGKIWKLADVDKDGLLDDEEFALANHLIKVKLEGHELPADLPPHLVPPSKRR
Experiment: Fluorescence polarization
Type: binding
Procedure, shortened: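 Fluorescein-labelled peptide probes mixed with the EHD1 EH domain; binding read by fluorescence polarization. Buffer: 25 mM MOPS (pH 6.8), 1 mM CaCl2, 15 mM NaCl, 1.5% DMSO, 0.1% Tween 20.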

| Substance | loss of affinity (FP direct binding, reduced charge analogue relative to cNPF1^Flu) | binding to EHD1-EH (up to 67 μM EHD1-EH, 15 mM NaCl) |
| --- | --- | --- |
| -YNPFEAGK(Flu)- (cyclo(YNPFEAGK(fluorescein))) [cNPF5^Flu] | 3 fold | – |
| -YAPAEEGK(Flu)- (cyclo(YAPAEEGK(fluorescein))) [cAPA^Flu] | – | No binding was observed |
